The results in this text go back to ChEMBL document CHEMBL1821604, “Anticancer activity and cDNA microarray studies of a (RS)-1,2,3,5-tetrahydro-4,1-benzoxazepine-3-yl]-6-chloro-9H-purine, and an acyclic (RS)-O,N-acetalic 6-chloro-7H-purine” (Eur J Med Chem, 2011).

What all share (assay type): functional
Test [1] relates to MCF7. The experiment in a line: Down regulation of PCDH20 gene expression in human MCF7 cells at IC50 after 48 hrs by cDNA microarray technique relative to control.
The test system of test [2] is MCF7. Nature of the test: Down regulation of FLJ12985 gene expression in human MCF7 cells at IC50 after 48 hrs by cDNA microarray technique relative to control. The method in brief: (§1)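 Cells (8 × 10⁶) were cultured in DMEM with 10% heat-inactivated FBS at 37 °C under 5% CO₂. They were exposed for 48 h to compound at its IC₅₀, with DMSO-treated parallel cultures as controls (final DMSO ≤0.1% v/v). Total RNA was isolated by trizol/chloroform phase separation, RNeasy column cleanup and on-column DNase, then quantified by OD260/OD280. Expression was profiled by cDNA microarray relative to control.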

For test [3], the system named is MCF7. The experiment in a line: Down regulation of C1orf131 gene expression in human MCF7 cells at IC50 after 48 hrs by cDNA microarray technique relative to control. The method in brief: (§2)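 8 × 10⁶ cells exposed 48 h to compound at its IC50 concentration; total RNA isolated with trizol/chloroform and RNeasy columns including on-column DNase step; RNA quantified by OD 260/280; DMSO-treated cultures as control.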

In test [4] the test system is HT-29. Nature of the test: Down regulation of TRPA1 gene expression in human HT-29 cells at IC50 after 48 hrs by cDNA microarray technique relative to control.
In test [5] the test system is MCF7. Nature of the test: Upregulation of ZNF141 gene expression in human MCF7 cells at IC50 after 48 hrs by cDNA microarray technique relative to control.
Test [6] deals with HT-29. The experiment in a line: Upregulation of CTSZ gene expression in human HT-29 cells at IC50 after 48 hrs by cDNA microarray technique relative to control.
The test system of test [7] is MCF7. The experiment in a line: Down regulation of FLJ22955 gene expression in human MCF7 cells at IC50 after 48 hrs by cDNA microarray technique relative to control. The method in brief:
as §1

Test [8] relates to HT-29. The experiment in a line: Upregulation of YPEL1 gene expression in human HT-29 cells at IC50 after 48 hrs by cDNA microarray technique relative to control.
For test [9], the system named is MCF7. The experiment in a line: Down regulation of FLJ35954 gene expression in human MCF7 cells at IC50 after 48 hrs by cDNA microarray technique relative to control. The method in brief:
as §1

The subject of test [10] is MCF7. Nature of the test: Upregulation of AY232284 gene expression in human MCF7 cells at IC50 after 48 hrs by cDNA microarray technique relative to control.
In test [11] the test system is HT-29. The experiment in a line: Upregulation of KIAA0553 gene expression in human HT-29 cells at IC50 after 48 hrs by cDNA microarray technique relative to control.
Test [12] concerns HT-29. The experiment in a line: Down regulation of SOCS4 gene expression in human HT-29 cells at IC50 after 48 hrs by cDNA microarray technique relative to control.
For test [13], the system named is MCF7. The experiment in a line: Upregulation of ANKRD35 gene expression in human MCF7 cells at IC50 after 48 hrs by cDNA microarray technique relative to control.
The test system of test [14] is HT-29. Nature of the test: Down regulation of HSPA1A gene expression in human HT-29 cells at IC50 after 48 hrs by cDNA microarray technique relative to control. The method in brief:
as §1

Test [15] relates to HT-29. Nature of the test: Down regulation of DT1P1A10 gene expression in human HT-29 cells at IC50 after 48 hrs by cDNA microarray technique relative to control. The method in brief:
as §1

Test [16] has as its system HT-29. Nature of the test: Down regulation of MGC2654 gene expression in human HT-29 cells at IC50 after 48 hrs by cDNA microarray technique relative to control.
The subject of test [17] is MCF7. Nature of the test: Down regulation of CCT6B gene expression in human MCF7 cells at IC50 after 48 hrs by cDNA microarray technique relative to control. The method in brief: as §2
Test [18] relates to MCF7. The experiment in a line: Down regulation of CNIH3 gene expression in human MCF7 cells at IC50 after 48 hrs by cDNA microarray technique relative to control. The method in brief: as §2
Test [19] concerns HT-29. Nature of the test: Down regulation of STK19 gene expression in human HT-29 cells at IC50 after 48 hrs by cDNA microarray technique relative to control.
The test system of test [20] is HT-29. Nature of the test: Down regulation of GANAB gene expression in human HT-29 cells at IC50 after 48 hrs by cDNA microarray technique relative to control. The method in brief: as §1
In test [21] the test system is HT-29. Nature of the test: Down regulation of HUS1B gene expression in human HT-29 cells at IC50 after 48 hrs by cDNA microarray technique relative to control. The method in brief: as §1
The subject of test [22] is HT-29. The experiment in a line: Down regulation of GBGT1 gene expression in human HT-29 cells at IC50 after 48 hrs by cDNA microarray technique relative to control. The method in brief: as §1
In test [23] the test system is MCF7. Nature of the test: Upregulation of CITED1 gene expression in human MCF7 cells at IC50 after 48 hrs by cDNA microarray technique relative to control.
Test [24] concerns HT-29. The experiment in a line: Down regulation of C20orf178 gene expression in human HT-29 cells at IC50 after 48 hrs by cDNA microarray technique relative to control. The method in brief:
as §2

The test system of test [25] is HT-29. Nature of the test: Down regulation of HNRPA2B1 gene expression in human HT-29 cells at IC50 after 48 hrs by cDNA microarray technique relative to control. The method in brief: as §1
The test system of test [26] is MCF7. The experiment in a line: Upregulation of GALNT13 gene expression in human MCF7 cells at IC50 after 48 hrs by cDNA microarray technique relative to control.
Test [27] has as its system MCF7. Nature of the test: Down regulation of ZNF365 gene expression in human MCF7 cells at IC50 after 48 hrs by cDNA microarray technique relative to control.
Test [28] concerns MCF7. Nature of the test: Down regulation of ZNF354A gene expression in human MCF7 cells at IC50 after 48 hrs by cDNA microarray technique relative to control.
The subject of test [29] is HT-29. Nature of the test: Down regulation of DRD5 gene expression in human HT-29 cells at IC50 after 48 hrs by cDNA microarray technique relative to control. The method in brief: as §1
The test system of test [30] is HT-29. The experiment in a line: Down regulation of SLC22A1 gene expression in human HT-29 cells at IC50 after 48 hrs by cDNA microarray technique relative to control.
Test [31] concerns MCF7. Nature of the test: Upregulation of LRRC48 gene expression in human MCF7 cells at IC50 after 48 hrs by cDNA microarray technique relative to control.
In test [32] the test system is HT-29. Nature of the test: Upregulation of PLOD2 gene expression in human HT-29 cells at IC50 after 48 hrs by cDNA microarray technique relative to control.
Test [33] relates to MCF7. Nature of the test: Upregulation of ERN1 gene expression in human MCF7 cells at IC50 after 48 hrs by cDNA microarray technique relative to control.
The subject of test [34] is HT-29. Nature of the test: Upregulation of CDH15 gene expression in human HT-29 cells at IC50 after 48 hrs by cDNA microarray technique relative to control.
Test [35] deals with MCF7. The experiment in a line: Down regulation of LTBP2 gene expression in human MCF7 cells at IC50 after 48 hrs by cDNA microarray technique relative to control.
In test [36] the test system is HT-29. Nature of the test: Down regulation of HKE2 gene expression in human HT-29 cells at IC50 after 48 hrs by cDNA microarray technique relative to control. The method in brief:
as §1

The test system of test [37] is MCF7. The experiment in a line: Upregulation of GPR132 gene expression in human MCF7 cells at IC50 after 48 hrs by cDNA microarray technique relative to control.
Test [38] has as its system HT-29. Nature of the test: Down regulation of SLC39A7 gene expression in human HT-29 cells at IC50 after 48 hrs by cDNA microarray technique relative to control.

Turning to `COC(CN(c1ccccc1CO)S(=O)(=O)c1ccccc1[N+](=O)[O-])n1cnc2ncnc(Cl)c21` (racemic), the “fold change (FC)” value in the test with MCF7 [1] is recorded as -2.01; in the test with MCF7 [2] it was -2.11; in the test on MCF7 [3], -2.26; in the test on HT-29 [4], -3.22; in the test with MCF7 [5], 4.04; with HT-29 [6] it was 2.23. The figures for the “fold change (FC)” value in the test with MCF7 [7], in the test on HT-29 [8] and in the test with MCF7 [9] were -2.65, 4.71 and -2.06, respectively.

Regarding `O=C(OCC1c2ccccc2-c2ccccc21)N1CC(n2cnc3c(Cl)ncnc32)OCc2ccccc21` (racemic), the “fold change (FC)” value in the test on MCF7 [10] was 3.98; in the test on HT-29 [11], 2.07; with HT-29 [12] it was -2; in the test on MCF7 [13], 6.08; in the test on HT-29 [14], -2.2; with HT-29 [15] it was -2.28. For the same compound, the “fold change (FC)” value with HT-29 [16] is given as -2.02; in the test with MCF7 [17] it was -3.22; in the test with MCF7 [18] it was -3.32; in the test with HT-29 [19] it was -2.34; in the test with HT-29 [20], -2.04; in the test on HT-29 [21], -2.3. The “fold change (FC)” value is -2.07 in the test with HT-29 [22]; 2.73 in the test on MCF7 [23]; -2.21 in the test on HT-29 [24]; -2.33 with HT-29 [25]; 3.23 with MCF7 [26]; 2 in the test on MCF7 [27]. For the same compound, the “fold change (FC)” value in the test with MCF7 [28] is -2.05; in the test on HT-29 [29] it was -2.3; in the test on HT-29 [30], -2.27; with MCF7 [31], 2.18; with HT-29 [32], 2.76; in the test on MCF7 [33] it was 2.81. In addition, the “fold change (FC)” value is 2.06 in the test with HT-29 [34]; -3.28 in the test on MCF7 [35]; -2 in the test on HT-29 [36]; 2.1 in the test with MCF7 [37]; -2.19 in the test with HT-29 [38].
